For test [1], the system named is Acanthocheilonema viteae. As to the kind of experiment: anti-filarial Activity was measured against Acanthocheilonema viteae in jirds at 25 mg/kg/day(5 days) dose. The class given is functional. In outline:
(§1)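 Jirds with established B. pahangi or A. viteae infections were given drug once daily for 5 days by subcutaneous injection, at the maximum tolerated dose and, where supply allowed, graded lower doses. Tolerance was first checked in noninfected jirds with a single 200 mg/kg oral or subcutaneous dose, watching 72 h for excessive weight loss or death. Macrofilarial suppression was the read-out.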

The subject of test [2] is Acanthocheilonema viteae. The test is described as follows: anti-filarial Activity was measured against Acanthocheilonema viteae in jirds at 12.5 mg/kg/day(5 days) dose. The class given is functional. The gist of the method: as §1
Test [3] deals with Acanthocheilonema viteae. As to the kind of experiment: anti-filarial Activity was measured against Acanthocheilonema viteae in jirds at 100 mg/kg/day(5 days) dose. The class given is functional. The gist of the method:
as §1

The subject of test [4] is Brugia pahangi. As to the kind of experiment: anti-filarial Activity was measured against Brugia pahangi in jirds at 25 mg/kg/day(5 days) dose. The class given is functional. The gist of the method:
as §1

Test [5] concerns Brugia pahangi. As to the kind of experiment: anti-filarial Activity was measured against Brugia pahangi in jirds at 100 mg/kg/day(5 days) dose. The class given is functional. The gist of the method: as §1
In test [6] the test system is Brugia pahangi. As to the kind of experiment: anti-filarial Activity was measured against Brugia pahangi in jirds at 50 mg/kg/day(5 days) dose. The class given is functional. The gist of the method:
as §1

In test [7] the test system is Acanthocheilonema viteae. As to the kind of experiment: anti-filarial Activity was measured against Acanthocheilonema viteae in jirds at 50 mg/kg/day(5 days) dose. The class given is functional. The gist of the method: as §1
In test [8] the test system is Brugia pahangi. The test is described as follows: anti-filarial Activity was measured against Brugia pahangi in jirds at 12.5 mg/kg/day(5 days) dose. The class given is functional. The gist of the method:
as §1

Test [9] relates to Acanthocheilonema viteae. The test is described as follows: anti-filarial Activity was measured against Acanthocheilonema viteae in jirds at 1.56 mg/kg/day(5 days) dose. The class given is functional. In outline: as §1
The subject of test [10] is Brugia pahangi. As to the kind of experiment: anti-filarial Activity was measured against Brugia pahangi in jirds at 100 mg/kg/day(5 days) dose;toxic. The class given is functional, organism-based. The gist of the method: as §1
Test [11] deals with Brugia pahangi. As to the kind of experiment: anti-filarial Activity was measured against Brugia pahangi in jirds at 1.56 mg/kg/day(5 days) dose. The class given is functional. The gist of the method:
as §1

The subject of test [12] is Acanthocheilonema viteae. As to the kind of experiment: anti-filarial Activity was measured against Acanthocheilonema viteae in jirds at 6.25 mg/kg/day(5 days) dose. The class given is functional. In outline: as §1
Test [13] relates to Brugia pahangi. The test is described as follows: anti-filarial Activity was measured against Brugia pahangi in jirds at 6.25 mg/kg/day(5 days) dose. The class given is functional. In outline: as §1
The test system of test [14] is Acanthocheilonema viteae. The test is described as follows: anti-filarial Activity was measured against Acanthocheilonema viteae in jirds at 75 mg/kg/day(5 days) dose. The class given is functional. The gist of the method: as §1
The test system of test [15] is Brugia pahangi. The test is described as follows: anti-filarial Activity was measured against Brugia pahangi in jirds at 75 mg/kg/day(5 days) dose. The class given is functional. In outline: as §1
Test [16] concerns Acanthocheilonema viteae. The test is described as follows: anti-filarial Activity was measured against Acanthocheilonema viteae in jirds at 200 mg/kg/day(5 days) dose. The class given is functional. The gist of the method: as §1
The test system of test [17] is Brugia pahangi. As to the kind of experiment: anti-filarial Activity was measured against Brugia pahangi in jirds at 200 mg/kg/day(5 days) dose. The class given is functional. In outline: as §1

As for `C/C(=N\NC(S)=Nc1ccccc1N)c1ccccn1.Cl.Cl`, the Suppression was 100% in [1]; 36% in test [2]; 100% in [3]; 100% in [4]; 100% in test [5]; 100% in [6]. In addition, the figures for the Suppression in test [7] and in test [8] were 100% and 29%, respectively.

Regarding `C/C(=N\N=C(/S)Nc1cccc(N)c1)c1ccccn1`, the Suppression in [3] was found to be 43%; in test [5] it was 17%.

Turning to `C/C(=N\NC(N)=S)c1ccccn1`, the Suppression is 42% in test [2]; 60% in [9]; “Toxic” in test [10]; 41% in test [11]; 53% in test [8].

Take `C/C(=N\N=C(/S)Nc1c(N)c2ccccc2c2ccccc12)c1ccccn1`: the Suppression was determined as 23% in [3], 33% in test [5], 5% in test [6] and 23% in [7].

Take `C/C(=N\NC(=S)Nc1ccccc1)c1ccccn1`: the Suppression came out at 44% in [1], 17% in test [4], 97% in test [6] and 25% in [7].

Take `C/C(=N\NC(=S)N1CCN(c2ccccn2)CC1)c1ccccn1`: the Suppression was 40% in test [9], 100% in test [12] and -5% in [13].

Consider `C/C(=N\N=C(/S)N1CCN(c2ccc(Cl)cc2)CC1)c1ccccn1`, for which the Suppression in test [3] turned out to be 85%; in test [4], 6%; in [5] it was 14%.

Regarding `C/C(=N\N=C(/S)Nc1cccc(N)n1)c1ccccn1`, the Suppression in test [3] was found to be 14%; in test [5], 55%; in test [6] it was 5%; in [7], 14%.

In the case of `C/C(=N\N=C(/S)N1CCCCC1)c1ccccn1`, the Suppression was 14% in test [2], 25% in test [12], 65% in test [8] and 18% in [13].

Take `C/C(=N\N=C(/S)NCCN)c1ccccn1`: the Suppression in test [1] is 72%; in test [2], -40%; in [4], 26%; in test [8], -3%.

`C/C(=N\N=C(/S)Nc1ccc(C)cc1N)c1ccccn1`: the Suppression in test [1] stood at 44%; in test [14] it was 72%; in [3], 72%; in [15], 100%; in test [4] it was 29%; in test [5] it was 100%. The Suppression in test [6] is recorded as 100%; in [7] it was 75%.

`C/C(=N\N=C(/S)Nc1ccc(N)cc1)c1ccccn1`: the Suppression is given as 9% in test [1]; 25% in [16]; 34% in test [3]; 5% in test [4]; 39% in [5]; 60% in [17].

Take `C/C(=N\NC(=S)N1CCCC1)c1ccccn1`: the Suppression in test [2] is recorded as 31%; in test [11] it was 46%; in test [8] it was 86%.

Regarding `C/C(=N\N=C(/S)Nc1ccccc1N)c1ccccc1`, the Suppression in test [1] worked out at 15%; in test [16], 19%; in test [3] it was 9%; in test [4] it was 6%; in [5], 15%; in test [17], 71%.

As for `C/C(=N\N=C(/S)Nc1cc2ccccc2cc1N)c1ccccn1`, the values for the Suppression in test [3], in [5] and in test [7] were 37%, 49% and 4%, respectively.

For the molecule `C/C(=N\N=C(/S)N1CCCCCCCC1)c1ccccn1`, the Suppression was 16% in test [6] and 74% in [7].

These data come from ChEMBL document CHEMBL1125672, “2-acetylpyridine thiosemicarbazones. 13. Derivatives with antifilarial activity” (1991).
